Reference: ChEMBL document CHEMBL5712886, “Discovery and Characterization of GSK2801, a Selective Chemical Probe for the Bromodomains BAZ2A and BAZ2B” (J Med Chem, 2016)
Activity calls are given as the source filed them.

Columns and labels:
[1] = molecular target: Bromodomain and WD repeat-containing protein 1 (Homo sapiens) (UniProt Q9NSI6); assay: Binding affinity to biotinylated WDR9 (unknown origin) expressed in Escherichia coli at 0.2 to 1 uM by Biolayer Interferometric analysis; conditions: dose 0.2-1 µM
Summary of the method: (§1)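 Bromodomains carrying a BirA biotin ligase targeting sequence, coexpressed with BirA in bacteria to give homogeneous in vivo biotin labelling, checked by mass spectrometry. Biotinylated proteins probed by biolayer interferometry with compound at two concentrations, 0.2 and 1.0 μM.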

[2] = molecular target: Transcription initiation factor TFIID subunit 1 (Homo sapiens) (UniProt P21675); assay: Binding affinity to biotinylated TAF1 bromodomain-2 (unknown origin) expressed in Escherichia coli at 0.2 to 1 uM by Biolayer Interferometric analysis; conditions: dose 0.2-1 µM; summary of the method: as §1
[3] = molecular target: Transcription intermediary factor 1-alpha (Homo sapiens) (UniProt O15164); assay: Binding affinity to biotinylated TIF1 bromodomain-1 (unknown origin) expressed in Escherichia coli at 0.2 to 1 uM by Biolayer Interferometric analysis; conditions: dose 0.2-1 µM; summary of the method: as §1
[4] = molecular target: Protein polybromo-1 (Homo sapiens) (UniProt Q86U86); assay: Binding affinity to biotinylated PB1 bromodomain-6 (unknown origin) expressed in Escherichia coli at 0.2 to 1 uM by Biolayer Interferometric analysis; conditions: dose 0.2-1 µM; summary of the method: as §1
Chain of Protein polybromo-1 (Homo sapiens) (Q86U86 whole entry): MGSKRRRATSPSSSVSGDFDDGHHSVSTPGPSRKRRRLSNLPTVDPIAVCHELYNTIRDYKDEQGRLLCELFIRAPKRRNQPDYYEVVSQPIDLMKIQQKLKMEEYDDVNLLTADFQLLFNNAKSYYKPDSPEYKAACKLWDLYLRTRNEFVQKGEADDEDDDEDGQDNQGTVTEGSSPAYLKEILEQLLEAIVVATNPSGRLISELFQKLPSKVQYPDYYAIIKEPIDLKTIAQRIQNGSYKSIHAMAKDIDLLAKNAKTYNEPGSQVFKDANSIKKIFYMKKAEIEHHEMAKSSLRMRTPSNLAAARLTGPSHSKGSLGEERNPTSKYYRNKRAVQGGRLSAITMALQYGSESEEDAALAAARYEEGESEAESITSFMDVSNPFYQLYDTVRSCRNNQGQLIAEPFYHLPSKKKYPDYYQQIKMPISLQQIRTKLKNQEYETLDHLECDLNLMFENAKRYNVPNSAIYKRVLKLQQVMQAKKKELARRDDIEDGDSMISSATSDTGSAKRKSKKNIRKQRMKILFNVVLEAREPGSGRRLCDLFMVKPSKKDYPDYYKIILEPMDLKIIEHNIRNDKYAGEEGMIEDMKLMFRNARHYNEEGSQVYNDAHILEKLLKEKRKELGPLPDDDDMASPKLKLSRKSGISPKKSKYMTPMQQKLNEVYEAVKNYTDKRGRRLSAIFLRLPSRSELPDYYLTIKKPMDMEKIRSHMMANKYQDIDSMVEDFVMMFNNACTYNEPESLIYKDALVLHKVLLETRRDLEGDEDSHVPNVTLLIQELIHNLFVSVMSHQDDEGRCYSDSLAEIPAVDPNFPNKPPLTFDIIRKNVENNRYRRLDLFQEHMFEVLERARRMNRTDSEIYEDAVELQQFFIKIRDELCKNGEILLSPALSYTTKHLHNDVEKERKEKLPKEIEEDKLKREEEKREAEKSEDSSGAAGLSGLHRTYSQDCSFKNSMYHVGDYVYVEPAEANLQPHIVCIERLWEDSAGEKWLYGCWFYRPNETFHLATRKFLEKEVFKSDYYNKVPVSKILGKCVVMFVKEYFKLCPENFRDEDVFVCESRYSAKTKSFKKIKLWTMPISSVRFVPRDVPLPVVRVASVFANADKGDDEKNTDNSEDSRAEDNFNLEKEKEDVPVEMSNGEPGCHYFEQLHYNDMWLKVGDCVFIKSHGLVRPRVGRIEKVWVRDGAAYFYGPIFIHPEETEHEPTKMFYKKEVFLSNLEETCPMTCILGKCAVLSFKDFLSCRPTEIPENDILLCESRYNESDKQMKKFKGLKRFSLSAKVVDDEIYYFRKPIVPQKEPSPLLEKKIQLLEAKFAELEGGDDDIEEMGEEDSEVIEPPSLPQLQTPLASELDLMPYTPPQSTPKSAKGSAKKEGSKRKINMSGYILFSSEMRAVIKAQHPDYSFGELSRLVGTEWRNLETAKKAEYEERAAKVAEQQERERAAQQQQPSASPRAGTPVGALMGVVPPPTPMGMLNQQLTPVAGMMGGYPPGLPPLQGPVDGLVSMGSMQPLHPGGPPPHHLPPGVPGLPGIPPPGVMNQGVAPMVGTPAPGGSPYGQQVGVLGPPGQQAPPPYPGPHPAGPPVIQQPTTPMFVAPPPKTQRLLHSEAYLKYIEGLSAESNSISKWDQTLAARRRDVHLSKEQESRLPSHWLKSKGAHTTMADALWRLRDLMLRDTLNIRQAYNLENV

[5] = molecular target: Transcription initiation factor TFIID subunit 1-like (Homo sapiens) (UniProt Q8IZX4); assay: Binding affinity to biotinylated TAF1L bromodomain-2 (unknown origin) expressed in Escherichia coli at 0.2 to 1 uM by Biolayer Interferometric analysis; conditions: dose 0.2-1 µM; summary of the method: as §1
Chain of Transcription initiation factor TFIID subunit 1-like (Homo sapiens) (Q8IZX4 whole entry): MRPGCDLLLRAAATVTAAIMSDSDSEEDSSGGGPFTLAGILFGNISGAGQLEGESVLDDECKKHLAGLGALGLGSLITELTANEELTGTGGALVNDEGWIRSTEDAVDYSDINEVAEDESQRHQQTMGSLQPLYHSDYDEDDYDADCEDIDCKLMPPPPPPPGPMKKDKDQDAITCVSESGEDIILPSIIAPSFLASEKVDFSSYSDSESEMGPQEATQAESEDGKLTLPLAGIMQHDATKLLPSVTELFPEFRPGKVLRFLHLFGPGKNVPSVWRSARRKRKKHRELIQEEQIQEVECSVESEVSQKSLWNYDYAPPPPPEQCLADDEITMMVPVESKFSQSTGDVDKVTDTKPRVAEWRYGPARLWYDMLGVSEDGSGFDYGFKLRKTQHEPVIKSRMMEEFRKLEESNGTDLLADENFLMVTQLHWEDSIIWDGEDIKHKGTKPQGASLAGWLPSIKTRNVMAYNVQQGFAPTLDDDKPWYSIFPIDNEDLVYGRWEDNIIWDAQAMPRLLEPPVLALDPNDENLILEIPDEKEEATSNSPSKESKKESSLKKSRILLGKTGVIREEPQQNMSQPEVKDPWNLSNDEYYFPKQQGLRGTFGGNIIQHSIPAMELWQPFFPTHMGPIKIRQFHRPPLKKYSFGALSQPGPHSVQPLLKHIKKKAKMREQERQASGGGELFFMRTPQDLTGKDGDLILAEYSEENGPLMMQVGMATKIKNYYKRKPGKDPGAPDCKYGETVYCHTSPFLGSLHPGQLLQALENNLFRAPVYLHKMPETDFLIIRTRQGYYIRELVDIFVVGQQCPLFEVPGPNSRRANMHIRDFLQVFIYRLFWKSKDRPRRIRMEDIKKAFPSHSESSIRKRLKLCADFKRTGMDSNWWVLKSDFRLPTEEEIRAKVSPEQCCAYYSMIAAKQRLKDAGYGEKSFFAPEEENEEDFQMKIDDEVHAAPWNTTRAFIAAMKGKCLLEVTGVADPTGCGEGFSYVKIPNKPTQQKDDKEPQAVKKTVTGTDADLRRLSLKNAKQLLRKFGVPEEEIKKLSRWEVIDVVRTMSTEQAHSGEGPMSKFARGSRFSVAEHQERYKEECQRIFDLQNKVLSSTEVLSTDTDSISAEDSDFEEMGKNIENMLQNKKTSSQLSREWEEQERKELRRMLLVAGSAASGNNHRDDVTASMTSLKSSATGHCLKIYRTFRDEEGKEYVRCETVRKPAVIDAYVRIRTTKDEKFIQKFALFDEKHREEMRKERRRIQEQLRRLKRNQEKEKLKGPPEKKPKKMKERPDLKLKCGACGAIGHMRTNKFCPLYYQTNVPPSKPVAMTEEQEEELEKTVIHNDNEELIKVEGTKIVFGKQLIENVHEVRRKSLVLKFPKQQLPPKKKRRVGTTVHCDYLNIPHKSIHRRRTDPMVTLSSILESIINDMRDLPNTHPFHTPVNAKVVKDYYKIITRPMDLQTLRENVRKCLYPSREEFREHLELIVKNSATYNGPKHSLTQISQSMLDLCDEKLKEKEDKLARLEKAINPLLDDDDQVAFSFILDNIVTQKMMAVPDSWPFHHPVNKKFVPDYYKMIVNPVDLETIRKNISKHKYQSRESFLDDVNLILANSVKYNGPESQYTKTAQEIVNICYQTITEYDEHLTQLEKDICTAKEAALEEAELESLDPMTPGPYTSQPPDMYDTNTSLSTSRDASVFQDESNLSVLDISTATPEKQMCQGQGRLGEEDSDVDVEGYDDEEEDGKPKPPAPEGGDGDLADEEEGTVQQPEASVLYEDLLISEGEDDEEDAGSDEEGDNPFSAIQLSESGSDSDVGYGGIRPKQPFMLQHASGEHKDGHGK

[6] = molecular target: Bromodomain and WD repeat-containing protein 3 (Homo sapiens) (UniProt Q6RI45); assay: Binding affinity to biotinylated BRWD3 bromodomain-2 (unknown origin) expressed in Escherichia coli at 0.2 to 1 uM by Biolayer Interferometric analysis; conditions: dose 0.2-1 µM; summary of the method: as §1
[7] = molecular target: Transcription initiation factor TFIID subunit 1-like (Homo sapiens) (UniProt Q8IZX4); assay: Binding affinity to biotinylated TAF1L bromodomain-1 (unknown origin) expressed in Escherichia coli at 0.2 to 1 uM by Biolayer Interferometric analysis; conditions: dose 0.2-1 µM; summary of the method: as §1
[8] = molecular target: Bromodomain testis-specific protein (Homo sapiens) (UniProt Q58F21); assay: Binding affinity to biotinylated BRDT bromodomain-2 (unknown origin) expressed in Escherichia coli at 0.2 to 1 uM by Biolayer Interferometric analysis; conditions: dose 0.2-1 µM; summary of the method: as §1
[9] = molecular target: T1, SWI/SNF-related matrix-associated actin-dependent regulator of chromatin subfamily A member 2 (Homo sapiens, UniProt P51531); assay: Binding affinity to SMARCA2 in human HuT78 cell extract using GSK2801 affinity matrix by chemoproteomic competition binding assay; format: cell-free
T1 sequence (P51531 whole entry): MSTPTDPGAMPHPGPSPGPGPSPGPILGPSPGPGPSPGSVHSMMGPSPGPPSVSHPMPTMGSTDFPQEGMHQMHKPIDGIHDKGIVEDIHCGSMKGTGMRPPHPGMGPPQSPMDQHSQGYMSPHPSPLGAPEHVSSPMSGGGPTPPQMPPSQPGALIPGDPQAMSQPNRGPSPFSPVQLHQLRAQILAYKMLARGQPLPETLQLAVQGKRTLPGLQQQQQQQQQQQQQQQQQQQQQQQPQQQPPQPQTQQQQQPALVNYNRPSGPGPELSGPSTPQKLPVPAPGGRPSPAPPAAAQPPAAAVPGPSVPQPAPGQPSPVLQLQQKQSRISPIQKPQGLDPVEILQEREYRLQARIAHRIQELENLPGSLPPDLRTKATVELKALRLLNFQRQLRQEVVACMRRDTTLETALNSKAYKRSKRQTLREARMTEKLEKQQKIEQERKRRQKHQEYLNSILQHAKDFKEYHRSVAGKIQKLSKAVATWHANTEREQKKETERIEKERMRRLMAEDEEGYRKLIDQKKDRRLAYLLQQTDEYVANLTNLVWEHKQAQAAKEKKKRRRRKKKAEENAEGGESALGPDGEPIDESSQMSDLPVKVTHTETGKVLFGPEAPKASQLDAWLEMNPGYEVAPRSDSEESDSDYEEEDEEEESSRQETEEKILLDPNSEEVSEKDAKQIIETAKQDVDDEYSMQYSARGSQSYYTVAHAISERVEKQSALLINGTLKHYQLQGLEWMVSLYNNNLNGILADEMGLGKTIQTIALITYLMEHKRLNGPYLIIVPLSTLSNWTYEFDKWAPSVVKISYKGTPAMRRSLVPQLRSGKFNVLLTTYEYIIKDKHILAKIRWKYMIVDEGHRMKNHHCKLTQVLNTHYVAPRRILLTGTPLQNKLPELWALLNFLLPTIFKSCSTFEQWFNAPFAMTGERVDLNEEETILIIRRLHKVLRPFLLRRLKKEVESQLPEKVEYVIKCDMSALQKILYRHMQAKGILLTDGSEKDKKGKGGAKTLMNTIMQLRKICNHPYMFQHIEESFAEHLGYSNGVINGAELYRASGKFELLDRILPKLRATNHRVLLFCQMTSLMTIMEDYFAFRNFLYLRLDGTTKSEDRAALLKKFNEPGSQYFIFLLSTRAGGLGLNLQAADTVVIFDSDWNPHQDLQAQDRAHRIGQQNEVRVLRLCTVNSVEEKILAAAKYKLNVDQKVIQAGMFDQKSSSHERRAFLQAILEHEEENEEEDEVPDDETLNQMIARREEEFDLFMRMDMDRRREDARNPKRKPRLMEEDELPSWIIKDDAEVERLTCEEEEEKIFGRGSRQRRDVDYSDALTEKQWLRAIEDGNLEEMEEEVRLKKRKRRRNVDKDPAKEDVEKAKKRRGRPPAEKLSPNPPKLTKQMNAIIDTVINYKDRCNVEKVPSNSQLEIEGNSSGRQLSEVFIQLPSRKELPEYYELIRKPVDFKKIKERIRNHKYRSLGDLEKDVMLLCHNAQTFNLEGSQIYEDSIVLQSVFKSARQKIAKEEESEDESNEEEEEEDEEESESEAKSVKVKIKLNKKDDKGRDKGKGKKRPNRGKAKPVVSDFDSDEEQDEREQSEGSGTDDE

[10] = molecular target: Bromodomain-containing protein 2 (Homo sapiens) (UniProt P25440); assay: Binding affinity to biotinylated BRD2 bromodomain-2 (unknown origin) expressed in Escherichia coli at 0.2 to 1 uM by Biolayer Interferometric analysis; conditions: dose 0.2-1 µM; summary of the method: as §1
[11] = molecular target: T2, Bromodomain-containing protein 9 (Homo sapiens) (UniProt Q9H8M2); assay: Binding affinity to biotinylated BRD9 (unknown origin) expressed in Escherichia coli at 0.2 to 1 uM by Biolayer Interferometric analysis; conditions: dose 0.2-1 µM; summary of the method: as §1
T2 sequence (whole entry): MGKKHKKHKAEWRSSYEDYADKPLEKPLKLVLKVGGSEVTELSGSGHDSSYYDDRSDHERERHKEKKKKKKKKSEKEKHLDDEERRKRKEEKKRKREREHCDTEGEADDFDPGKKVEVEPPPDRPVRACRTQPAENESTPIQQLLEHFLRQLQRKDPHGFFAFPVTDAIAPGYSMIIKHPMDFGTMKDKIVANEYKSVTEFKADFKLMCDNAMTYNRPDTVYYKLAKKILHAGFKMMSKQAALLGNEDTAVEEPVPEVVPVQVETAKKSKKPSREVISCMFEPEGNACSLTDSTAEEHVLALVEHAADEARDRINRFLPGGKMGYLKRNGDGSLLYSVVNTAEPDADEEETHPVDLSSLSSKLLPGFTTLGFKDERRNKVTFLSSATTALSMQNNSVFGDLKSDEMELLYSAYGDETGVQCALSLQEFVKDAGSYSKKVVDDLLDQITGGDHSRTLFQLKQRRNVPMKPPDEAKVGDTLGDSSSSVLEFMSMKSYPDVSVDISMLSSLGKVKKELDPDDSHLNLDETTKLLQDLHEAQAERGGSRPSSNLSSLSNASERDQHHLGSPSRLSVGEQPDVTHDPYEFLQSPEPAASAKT

[12] = molecular target: Protein polybromo-1 (Homo sapiens) (UniProt Q86U86); assay: Binding affinity to biotinylated PB1 bromodomain-4 (unknown origin) expressed in Escherichia coli at 0.2 to 1 uM by Biolayer Interferometric analysis; conditions: dose 0.2-1 µM; summary of the method: as §1
[13] = molecular target: Peregrin (Homo sapiens) (UniProt P55201); assay: Binding affinity to biotinylated BRPF1 bromodomain-1 (unknown origin) expressed in Escherichia coli at 0.2 to 1 uM by Biolayer Interferometric analysis; conditions: dose 0.2-1 µM; summary of the method: as §1
[14] = molecular target: Bromodomain adjacent to zinc finger domain protein 2A (Homo sapiens) (UniProt Q9UIF9); assay: Binding affinity to BAZ2A in human HuT78 cell extract up to 50 uM using GSK2801 affinity matrix by chemoproteomic competition binding assay; format: cell-free
[15] = molecular target: Histone-lysine N-methyltransferase ASH1L (Homo sapiens) (UniProt Q9NR48); assay: Binding affinity to biotinylated ASH1L bromodomain (unknown origin) expressed in Escherichia coli at 0.2 to 1 uM by Biolayer Interferometric analysis; conditions: dose 0.2-1 µM; summary of the method: as §1
[16] = molecular target: Protein polybromo-1 (Homo sapiens) (UniProt Q86U86); assay: Binding affinity to biotinylated PB1 bromodomain-5 (unknown origin) expressed in Escherichia coli at 0.2 to 1 uM by Biolayer Interferometric analysis; conditions: dose 0.2-1 µM; summary of the method: as §1
[17] = molecular target: T1, SWI/SNF-related matrix-associated actin-dependent regulator of chromatin subfamily A member 2; assay: Binding affinity to biotinylated SMARCA2 (unknown origin) expressed in Escherichia coli at 0.2 to 1 uM by Biolayer Interferometric analysis; conditions: dose 0.2-1 µM; summary of the method: as §1
[18] = molecular target: Protein polybromo-1 (Homo sapiens) (UniProt Q86U86); assay: Binding affinity to biotinylated PB1 bromodomain-1 (unknown origin) expressed in Escherichia coli at 0.2 to 1 uM by Biolayer Interferometric analysis; conditions: dose 0.2-1 µM; summary of the method: as §1
[19] = molecular target: CREB-binding protein (Homo sapiens) (UniProt Q92793); assay: Binding affinity to biotinylated CREBBP (unknown origin) expressed in Escherichia coli at 0.2 to 1 uM by Biolayer Interferometric analysis; conditions: dose 0.2-1 µM; summary of the method: as §1
[20] = molecular target: SWI/SNF-related matrix-associated actin-dependent regulator of chromatin subfamily A member 4 (Homo sapiens, UniProt P51532); assay: Binding affinity to biotinylated SMARCA4 (unknown origin) expressed in Escherichia coli at 0.2 to 1 uM by Biolayer Interferometric analysis; conditions: dose 0.2-1 µM; summary of the method: as §1
[21] = molecular target: PH-interacting protein (Homo sapiens) (UniProt Q8WWQ0); assay: Binding affinity to biotinylated PHIP (unknown origin) expressed in Escherichia coli at 0.2 to 1 uM by Biolayer Interferometric analysis; conditions: dose 0.2-1 µM; summary of the method: as §1
[22] = molecular target: Bromodomain-containing protein 3 (Homo sapiens) (UniProt Q15059); assay: Binding affinity to biotinylated BRD3 bromodomain-1 (unknown origin) expressed in Escherichia coli at 0.2 to 1 uM by Biolayer Interferometric analysis; conditions: dose 0.2-1 µM; summary of the method: as §1

CCCOc1ccn2c(C(C)=O)cc(-c3cccc(OC)c3)c2c1
active: Activity [11]
inactive: Activity [1] | Activity [2] | Activity [3] | Activity [4] | Activity [5] | Activity [6] | Activity [7] | Activity [8] | Activity [10] | Activity [12] | Activity [13] | Activity [14] | Activity [15] | Activity [16] | Activity [17] | Activity [18] | Activity [19] | Activity [20] | Activity [21] | Activity [22]
15.8 µM: Kd [9]
